Most compounds without a hit are left out; they make up all but 2.3% or so of the library.
V1R ag counter: agonists of human V1a receptor, primary screen, counter-screen for OXTR agonist project, fluorescence, CHO-V1R cells; Vasopressin V1a receptor (Homo sapiens), P37288; Fluo-8 calcium fluorescence, agonist mode; 0% DMSO, 100% 3 nM vasopressin; activation, % at 3 µM; actives 0.25% (n = 320,000); AID 2797, 2010;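 active means activation above the mean activation of all tested compounds plus 3 SD, per screening run, cut at about 20% in these data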;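 further: signal is peak over basal fluorescence ratio across a 100 second FLIPR read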
OXTR ag: human OXTR agonists, primary screen, fluorescence, CHO-OTR cells, Fluo-8 calcium. Fluo-8 calcium fluorescence; normalized: DMSO 0%, oxytocin 100%. activation, % at 3 µM. actives 0.32% (n = 320,000). AID 2435, 2010;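 active means activation above the mean of all tested compounds plus 3 SD, cutoff set per screening run, cut at about 20% in these data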;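 further: peak over basal fluorescence ratio from a 100 s FLIPR kinetic read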
Target sequence (P30559 whole entry, looked up): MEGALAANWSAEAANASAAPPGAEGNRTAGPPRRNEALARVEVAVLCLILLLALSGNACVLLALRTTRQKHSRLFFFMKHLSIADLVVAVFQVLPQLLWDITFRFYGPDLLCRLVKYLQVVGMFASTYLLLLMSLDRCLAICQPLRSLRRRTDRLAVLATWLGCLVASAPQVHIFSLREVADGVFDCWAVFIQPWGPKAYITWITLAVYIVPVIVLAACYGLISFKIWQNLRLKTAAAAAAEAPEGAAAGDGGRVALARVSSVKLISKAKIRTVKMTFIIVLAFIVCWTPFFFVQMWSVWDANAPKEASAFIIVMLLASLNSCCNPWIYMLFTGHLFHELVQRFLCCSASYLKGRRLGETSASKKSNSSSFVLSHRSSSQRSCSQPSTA
OXTR potentiator: human OXTR potentiators, primary screen, fluorescence, CHO-OTR cells, Fluo-8 calcium. AID 2445, 2010. Fluo-8 calcium fluorescence, potentiator mode; 0% = oxytocin EC15, 100% = EC100. actives 0.061% (n = 320,000). activation, % at 3 µM. Oxytocin receptor (Homo sapiens), P30559;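 active means activation above that plate's cutoff, the mean activation of tested compounds plus 3 SD, cut at about 6.6% in these data, passing the limit was not always enough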;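 further: 100% uses oxytocin at 75 nM as the full agonist control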
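assay system = CHO-OTR cells, human receptor | schedule = compound 6 min at room temperature before oxytocin, 100 s read | detection = Fluo-8 intracellular calcium fluorescence, ex 470-495, em 515-575 nm | evaluation = normalized max/min fluorescence ratio, % activation | control set = EC15 oxytocin alone as 0%, 75 nM oxytocin (EC100) as 100%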
TAAR1 ag: human TAAR1 agonists, primary screen, Fluo-8 calcium fluorescence, CHO RD-HGA16 cells; AID 624467, 2012; activation, % at 3 µM; vehicle wells 0%, saturating PEA agonist 100%; Trace amine-associated receptor 1 (Homo sapiens), Q96RJ0; actives 0.99% (n = 360,000);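 active means activation above the mean activation of all test compounds in the run plus 3 SD, cut at about 38% in these data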
Target sequence (Q96RJ0 whole entry, looked up): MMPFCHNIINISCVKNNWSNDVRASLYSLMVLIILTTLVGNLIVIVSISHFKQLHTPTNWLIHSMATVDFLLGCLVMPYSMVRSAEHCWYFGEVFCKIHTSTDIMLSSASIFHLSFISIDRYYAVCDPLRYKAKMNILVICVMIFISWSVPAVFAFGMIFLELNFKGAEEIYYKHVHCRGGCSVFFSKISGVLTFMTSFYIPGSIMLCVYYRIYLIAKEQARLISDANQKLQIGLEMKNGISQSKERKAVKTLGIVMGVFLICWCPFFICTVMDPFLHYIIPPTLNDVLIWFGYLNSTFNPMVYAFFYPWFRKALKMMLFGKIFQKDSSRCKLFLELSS
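Test system: RD-HGA16 (CHO) cells co-expressing Gα16 and hTAAR1; dosing: one-point dosing at 3 µM (nominal); timing: 17-24 h seeding, 75 min 37 °C dye, 30 min RT; signal: kinetic Fluo-8 calcium fluorescence; read-out basis: % activation relative to PEA EC100 response; controls: DMSO and PEA EC100; replicates: n 1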
TAAR1 antagonist: human TAAR1 antagonists, primary screen, Fluo-8 calcium fluorescence, CHO RD-HGA16 cells; AID 624466, 2012; inhibition, % at 3 µM; antagonist; Trace amine-associated receptor 1 (Homo sapiens), Q96RJ0; actives 1.5% (n = 360,000);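 active means inhibition above a per-plate cutoff, the mean inhibition of test compounds on that plate plus 3 SD, cut at about 49% in these data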;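 further: 0% = DMSO plus EC80 beta-PEA response and 100% = DMSO alone without agonist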
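System: RD-HGA16 CHO cells with stable hTAAR1 and Gα16 | Probe or stimulus: EC80 β-phenethylamine stimulus | Dosing: 3 µM, single point | Times: Dye loading 75 min at 37 °C, then 30 min room temperature | Measured by: Fluo-8 calcium-sensitive fluorescence | Read-out basis: % inhibition of agonist calcium response | Replicates: n of 1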
TAAR1 ag confirm: human TAAR1 agonists, retest of hits, confirmation, Fluo-8 calcium fluorescence, CHO RD-HGA16 cells. activation, % at 3 µM. scaled: DMSO 0%, maximal phenethylamine 100%. shares compounds with TAAR1 ag. actives 82% (n = 2,400);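 active means activation above a cutoff set at the run's mean compound activation plus 3 SD, cut at about 39% in these data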
Ga16 ag counter: nonselective calcium mobilization agonists, CHO-Ga16 cells, counter-screen for hTAAR1 agonist project, cell-based, fluorescence, CHO-Ga16 parental line; shares compounds with TAAR1 ag; Fluo-8 calcium fluorescence; normalized to maximal ATP response, DMSO zero; activation, % at 3 µM; actives 50% (n = 2,400);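 active means activation above the run cutoff, the mean activation over all tested wells plus 3 SD, cut at about 12% in these data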;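 further: 0% = DMSO wells and 100% = maximal ATP response on the peak over basal ratio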
TAAR1 desensitize: TAAR1 desensitization by agonist hits, confirmation, counter-screen for TAAR1 agonist project, cell-based, fluorescence, tachyphylaxis. actives 46% (n = 2,400). shares compounds with TAAR1 ag. inhibition, % at 3 µM. CHO RD-HGA16 hTAAR1, Fluo-8 calcium, beta-PEA response inhibition;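 active means inhibition above the run cutoff, the mean inhibition of all test compounds plus 3 SD, cut at about 49% in these data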;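 further: beta-PEA stimulus applied at its EC80; loss of beta-PEA calcium signal after compound pretreatment read as receptor desensitization; 0% = DMSO with beta-PEA at EC80 and 100% = DMSO alone without agonist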
Ga16 nonsel ant: inhibition of ATP-evoked calcium response in CHO-Ga16 cells, counter-screen for TAAR1 agonist project, cell-based, fluorescence; actives 39% (n = 2,400); inhibition, % at 3 µM; shares compounds with TAAR1 ag; CHO-Ga16 ATP-induced calcium, Fluo-8 fluorescence;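 active means inhibition above the plate's mean compound inhibition plus 3 SD, computed per plate, cut at about 22% in these data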;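 further: 0% = EC80 ATP with DMSO and 100% = DMSO wells without ATP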
* = called active by the depositor; ! = not confirmed by another sample.

What do the screens show for `CCCCCCCCCCCCCCCC[n+]1ccccc1`?
TAAR1 ag: 51.6*!; TAAR1 antagonist: 73.2*; TAAR1 ag confirm: 31.6; Ga16 ag counter: 3.5; TAAR1 desensitize: 36.6; Ga16 nonsel ant: 16.6

Results for CCOc1ccc(N2C(=O)CC(NCc3ccc(S(N)(=O)=O)cc3)C2=O)cc1 (stereo not given) ?
V1R ag counter: 0.4; OXTR ag: 1.7; OXTR potentiator: 5.3; TAAR1 ag: 45.0*; TAAR1 antagonist: -11.0; TAAR1 ag confirm: 6.5; Ga16 ag counter: 1.9; TAAR1 desensitize: -13.3; Ga16 nonsel ant: -1.6

What do the screens show for `N#C/C(=C/c1ccc(N2CCCCC2)o1)C(=O)Nc1ccc2ccccc2c1`?
TAAR1 ag: 268.2*; TAAR1 antagonist: 107.1*; TAAR1 ag confirm: 199.2*; Ga16 ag counter: 223.2*; TAAR1 desensitize: 93.4*; Ga16 nonsel ant: 94.7*

How did Cc1sc2c3ccsc3ccc2[n+]1C do in these assays?
V1R ag counter: 0.9; OXTR ag: 0.4; OXTR potentiator: -1.4; TAAR1 ag: 26.0; TAAR1 antagonist: 1.5

Results for O=C(O)c1ccc2c3c(cccc13)C(=O)N(c1ccccc1)C2=O ?
V1R ag counter: 1.8; OXTR ag: 1.1; OXTR potentiator: 1.0; TAAR1 ag: -1.2; TAAR1 antagonist: 7.6

Results for CCC(C)[C@H]1CNCCN1CCc1cc(C(F)(F)F)cc(C(F)(F)F)c1 (stereo not given in full) ?
V1R ag counter: 15.3; OXTR ag: 16.5; OXTR potentiator: -8.2; TAAR1 ag: 48.6*; TAAR1 antagonist: -35.6; TAAR1 ag confirm: 59.4*; Ga16 ag counter: 22.5*; TAAR1 desensitize: 3.2; Ga16 nonsel ant: 10.0

What do the screens show for `CCOc1ccc(NC(=O)c2ccc(CSc3nnc(C)s3)cc2)cc1`?
V1R ag counter: 1.2; OXTR ag: 0.8; OXTR potentiator: 0.4; TAAR1 ag: 1.1; TAAR1 antagonist: -7.9

Results for COc1cccc(/C=C/C(=O)NCCc2ccc3c(c2)OCCO3)c1 ?
V1R ag counter: -0.8; OXTR ag: 1.0; OXTR potentiator: -5.9; TAAR1 ag: 2.2; TAAR1 antagonist: 6.1

Results for COc1ccc(C=NCC2COc3ccccc3O2)cc1OC (stereo not given) ?
V1R ag counter: 1.0; OXTR ag: -0.3; OXTR potentiator: -0.9; TAAR1 ag: 66.6*; TAAR1 antagonist: 13.8; TAAR1 ag confirm: 77.2*; Ga16 ag counter: 1.3; TAAR1 desensitize: 76.5*; Ga16 nonsel ant: 5.6

How did CC(C)(C)c1ccc(C2(C)NC(=O)N(CC(=O)c3ccc[nH]3)C2=O)cc1 (stereo not given) do in these assays?
V1R ag counter: 9.8; OXTR ag: 14.4; OXTR potentiator: -11.9; TAAR1 ag: 56.4*; TAAR1 antagonist: -12.6; TAAR1 ag confirm: 34.6; Ga16 ag counter: 12.6*; TAAR1 desensitize: 21.9; Ga16 nonsel ant: 18.3

Results for COc1ccc(CNCCc2ccccc2)cc1OCC(N)=O ?
V1R ag counter: -0.8; OXTR ag: 0.2; OXTR potentiator: -5.1; TAAR1 ag: 52.0*; TAAR1 antagonist: -2.6; TAAR1 ag confirm: 75.5*; Ga16 ag counter: 1.5; TAAR1 desensitize: 21.7; Ga16 nonsel ant: -2.6

How did CC[n+]1c(/C=C/c2c[nH]c3ccccc23)ccc2cc(C)ccc21 do in these assays?
TAAR1 ag: 12.0; TAAR1 antagonist: 17.8

Results for CC(=O)c1ccc(OCCCOc2cccc3cccnc23)cc1 ?
TAAR1 ag: 7.4; TAAR1 antagonist: 4.1

How did COc1ccccc1Cn1c(C)c(C(=O)NCc2ccc(C#N)cc2)sc1=O do in these assays?
TAAR1 ag: 133.6*; TAAR1 antagonist: 94.3*; TAAR1 ag confirm: 106.0*; Ga16 ag counter: 69.1*; TAAR1 desensitize: 78.3*; Ga16 nonsel ant: 44.9*

What do the screens show for `CCN1CCc2c(sc(NC(=O)Nc3ccc(Cl)c(Cl)c3)c2C(N)=O)C1`?
V1R ag counter: 173.1*; OXTR ag: 218.6*; OXTR potentiator: -12.3; TAAR1 ag: 177.8*; TAAR1 antagonist: 101.5*; TAAR1 ag confirm: 164.3*; Ga16 ag counter: 176.8*; TAAR1 desensitize: 90.1*; Ga16 nonsel ant: 88.1*

Results for OC(c1ccccc1)(c1ccccc1)C1CCN(CCCOc2ccc(-c3cccnc3)cc2)CC1 ?
TAAR1 ag: 53.3*; TAAR1 antagonist: 37.2; TAAR1 ag confirm: 32.7; Ga16 ag counter: 20.9*; TAAR1 desensitize: 29.6; Ga16 nonsel ant: 28.6*

Results for Cc1ccc(S(=O)(=O)N2CCN(C(=O)CSc3ccccn3)CC2)c(C)c1 ?
V1R ag counter: 0.8; OXTR ag: -0.1; OXTR potentiator: -12.4; TAAR1 ag: 0.3; TAAR1 antagonist: -1.8

What do the screens show for `NS(=O)(=O)c1ccc(CCNCc2cc(Br)ccc2OCc2ccccc2)cc1`?
V1R ag counter: 12.3; OXTR ag: 12.4; OXTR potentiator: -7.4; TAAR1 ag: 13.8; TAAR1 antagonist: 44.6

How did O=C(c1ccccc1)c1ccc(OCC(O)CNCc2ccc(F)cc2)cc1 (stereo not given) do in these assays?
TAAR1 ag: 47.6*; TAAR1 antagonist: 13.2; TAAR1 ag confirm: 48.2*; Ga16 ag counter: 18.9*; TAAR1 desensitize: 19.7; Ga16 nonsel ant: 24.1*

How did O=C(Nc1cccc2ccccc12)N1CCc2ccccc2C1 do in these assays?
V1R ag counter: 0.7; OXTR ag: -1.3; OXTR potentiator: -4.9; TAAR1 ag: 77.0*; TAAR1 antagonist: 73.7*; TAAR1 ag confirm: 77.9*; Ga16 ag counter: 2.2; TAAR1 desensitize: 64.7*; Ga16 nonsel ant: 8.5

Source: PubChem (The Scripps Research Institute Molecular Screening Center)
